By LC50 is commonly meant the concentration that kills 50% of the test population.

Consider 16 compounds from ChEMBL document CHEMBL3351710, “Synthesis of novel thiadiazolotriazin-4-ones and study of their mosquito-larvicidal and antibacterial properties” (Eur J Med Chem, 2014).

Values after ≈ are worked out from the molar mass of the structure shown.

The subject of data set [1] is Anopheles stephensi. Kind of data set: Larvicidal activity against Anopheles stephensi late III or early IV instar larvae assessed as mortality after 24 hrs relative to untreated control. The format is functional. Put shortly:
(§1)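 25 late III/early IV instar larvae in 250 mL water per beaker, exposed to a range of concentrations; a negative control ran with each set and malathion served as reference insecticide. Mortality was scored after 24 h in triplicate per sample. LC50 with 95% confidence limits was derived by Abbott's formula and log probit analysis.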

The subject of data set [2] is Escherichia coli. Briefly: Antibacterial activity against Escherichia coli MTCC-725 assessed as zone of inhibition at 1 ug/ml. The format is functional. The conditions noted are these: read-out: DIZ. Put shortly: (§2)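 Disc diffusion on Nutrient Agar. Strains were first grown on NA for 24 h at 37 °C, then spread as a lawn. Compounds were dissolved in DMSO. Sterile 6 mm discs were saturated with test solution, dried under laminar flow and placed on the inoculated plates. Plates were incubated at 37 °C for 18–24 h, and clear-zone diameters were measured.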

Data set [3] relates to Anopheles stephensi. Kind of data set: Larvicidal activity against Anopheles stephensi late III or early IV instar larvae assessed as mortality after 24 hrs. The format is functional. The conditions noted are these: for LC50: Anopheles stephensi, iv, 24 h. An outline of the steps:
as §1

Data set [4] relates to Staphylococcus aureus. Kind of data set: Antibacterial activity against Staphylococcus aureus MTCC-7443 assessed as zone of inhibition at 1 ug/ml. The format is functional. The settings on record: read-out: DIZ. An outline of the steps:
as §2

For data set [5], the system named is Aeromonas hydrophila. Kind of data set: Antibacterial activity against Aeromonas hydrophila MTCC-1739 assessed as zone of inhibition at 1 ug/ml. It is filed as functional. The settings on record: read-out: DIZ. Put shortly: as §2
The subject of data set [6] is Mus musculus. Kind of data set: Toxicity in po dosed Swiss albino mouse after 72 hrs. It is filed as organism-based. The settings on record: in vivo.
For data set [7], the system named is Bacillus subtilis. Briefly: Antibacterial activity against Bacillus subtilis MTCC-441 assessed as zone of inhibition at 1 ug/ml. The format is functional. The conditions noted are these: read-out: DIZ. Put shortly: as §2
Data set [8] deals with Bacillus subtilis. Briefly: Antibacterial activity against Bacillus subtilis MTCC-441 assessed as zone of inhibition at 10 ug/disc. It is filed as functional. The conditions noted are these: read-out: DIZ. Put shortly:
as §2

The subject of data set [9] is Escherichia coli. Kind of data set: Antibacterial activity against Escherichia coli MTCC-725 assessed as zone of inhibition at 10 ug/disc. The format is functional. The settings on record: read-out: DIZ. Put shortly: as §2
For data set [10], the system named is Staphylococcus aureus. Kind of data set: Antibacterial activity against Staphylococcus aureus MTCC-7443 assessed as zone of inhibition at 10 ug/disc. It is filed as functional. The conditions noted are these: read-out: DIZ. An outline of the steps:
as §2

The subject of data set [11] is Aeromonas hydrophila. Kind of data set: Antibacterial activity against Aeromonas hydrophila MTCC-1739 assessed as zone of inhibition at 10 ug/disc. The conditions noted are these: read-out: DIZ. It is filed as functional. Put shortly:
as §2

With `Cc1cc(Cl)ccc1OCc1nn2c(=O)c(C(C)(C)C)nnc2s1`, the Ratio in data set [1] turned out to be 0.17. Moreover, the values for the zone of inhibition at 1 µg/mL in data set [2], in data set [4] and in data set [5] were 18.9 mm, 12.6 mm and 19.6 mm, respectively. In addition, in data set [3], the LC90 was found to be 71.45 µg/mL (≈ 196 µM). In data set [3], the LC50 amounted to 49.3 µg/mL (≈ 135 µM).

As for `CC(=O)c1ccc(OCc2nn3c(=O)c(C(C)(C)C)nnc3s2)cc1`, in data set [1], the Ratio amounted to 0.1. The zone of inhibition at 1 µg/mL in data set [2] is 22.7 mm; in data set [4], 18.7 mm; in data set [5] it was 19.3 mm; in data set [7], 25.7 mm. Moreover, the LC90 in [3] was determined as 135.9 µg/mL (≈ 379 µM). Also, the median lethal concentration (LC50) in [3] is 86.6 µg/mL (≈ 242 µM). The compound further yielded an MLD in data set [6] of 1820 mg/kg.

Regarding `CC(C)(C)c1nnc2sc(COc3ccc(I)cc3)nn2c1=O`, the Ratio in [1] is 0.11. Moreover, in data set [3], the LC90 was 124.77 µg/mL (≈ 282 µM) and the LC50 amounted to 77.5 µg/mL (≈ 175 µM). Moreover, the zone of inhibition at 1 µg/mL in [7] was 11.9 mm.

For `CC(C)(C)c1nnc2sc(COc3cc(Cl)c(Cl)cc3Cl)nn2c1=O`, in data set [1], the Ratio was 0.11. Besides, the zone of inhibition at 1 µg/mL was determined as 16.5 mm in [2], 22.4 mm in data set [4], 17.5 mm in data set [5] and 19.3 mm in data set [7]. Moreover, the LC90 in [3] was determined as 115.05 µg/mL (≈ 274 µM). Further, the LC50 in data set [3] came out at 81.6 µg/mL (≈ 194 µM).

For the compound `CC(C)(C)c1nnc2sc(COc3ccccc3Cl)nn2c1=O`, the Ratio in [1] is listed as 0.12. Moreover, the zone of inhibition at 1 µg/mL came to 19.5 mm in data set [2], 16.6 mm in data set [4], 16.5 mm in data set [5] and 18.9 mm in data set [7]. The LC90 in data set [3] came out at 113.57 µg/mL (≈ 324 µM). For the same compound, in data set [3], the LC50 was 72.8 µg/mL (≈ 208 µM).

With `CC(C)(C)c1nnc2sc(C(C)(C)Oc3ccc(Cl)cc3)nn2c1=O`, the Ratio in [1] was 0.15. The zone of inhibition at 1 µg/mL worked out at 21.1 mm in data set [2], 19.6 mm in data set [4], 22.4 mm in data set [5] and 18.4 mm in data set [7]. The LC90 in [3] is 87.49 µg/mL (≈ 231 µM). Further, in data set [3], the LC50 is 55.2 µg/mL (≈ 146 µM). In [6], this compound registered an MLD of 2260 mg/kg.

Turning to `CC(C)(C)c1nnc2sc(COc3ccccc3)nn2c1=O`, the Ratio in [1] is given as 0.11. The zone of inhibition at 1 µg/mL in data set [2] is 10.9 mm. Also, in data set [3], the LC90 was 120.98 µg/mL (≈ 382 µM) and the LC50 was found to be 79.2 µg/mL (≈ 250 µM). Moreover, in data set [4], the zone of inhibition at 1 µg/mL came to 12.3 mm.

In the case of `COc1ccccc1OCc1nn2c(=O)c(C(C)(C)C)nnc2s1`, the Ratio in data set [1] stood at 0.34. The zone of inhibition at 1 µg/mL was found to be 15.6 mm in [2], 21.7 mm in [4], 13.9 mm in [5] and 19.2 mm in data set [7]. Besides, the LC90 in [3] is 37.78 µg/mL (≈ 109 µM). Also, the LC50 in data set [3] stood at 25.7 µg/mL (≈ 74.2 µM).

With `CC(C)(C)c1nnc2sc(COc3ccc(O)cc3)nn2c1=O`, the Ratio in data set [1] turned out to be 0.4. Moreover, the figures for the zone of inhibition at 1 µg/mL in data set [2], in [4] and in [5] were 14.3 mm, 11.7 mm and 10.5 mm, respectively. The LC90 in data set [3] was 32.11 µg/mL (≈ 96.6 µM). Besides, in data set [3], the LC50 came out at 21.7 µg/mL (≈ 65.3 µM). In addition, in data set [6], the MLD is 1360 mg/kg.

As for `CC(C)(C)c1nnc2sc(COc3ccccc3[N+](=O)[O-])nn2c1=O`, in data set [1], the Ratio came out at 0.12. The zone of inhibition at 1 µg/mL in data set [2] came to 11.7 mm; in data set [4] it was 19.8 mm; in data set [5], 9.6 mm; in [7], 16.8 mm. Also, the LC90 in data set [3] turned out to be 105.04 µg/mL (≈ 291 µM). In data set [3], the LC50 worked out at 70.5 µg/mL (≈ 195 µM).

Turning to `Cc1cccc(C)c1OCc1nn2c(=O)c(C(C)(C)C)nnc2s1`, the Ratio in data set [1] is reported as 0.11. The zone of inhibition at 1 µg/mL in [2] was found to be 11.4 mm; in [5], 10.4 mm; in data set [7], 9.8 mm. Further, in data set [3], the LC90 is 115.2 µg/mL (≈ 334 µM). In addition, in data set [3], the LC50 was found to be 103 µg/mL (≈ 298 µM).

For `Cc1cc(C)c(C)c(OCc2nn3c(=O)c(C(C)(C)C)nnc3s2)c1`, the Ratio in data set [1] is 0.29. Further, the zone of inhibition at 1 µg/mL was found to be 18.9 mm in data set [2], 17.6 mm in data set [4], 15.6 mm in [5] and 15.6 mm in data set [7]. For the same compound, in data set [3], the LC90 came to 45.05 µg/mL (≈ 126 µM). Besides, the median lethal concentration (LC50) in [3] turned out to be 39.8 µg/mL (≈ 111 µM).

Regarding `CC(C)(C)c1nnc2sc(COc3ccc(Cl)cc3Cl)nn2c1=O`, the Ratio in [1] was determined as 0.18. Further, the LC90 in [3] worked out at 73.2 µg/mL (≈ 190 µM). In data set [3], the LC50 stood at 48.7 µg/mL (≈ 126 µM). Moreover, the results for the zone of inhibition at 1 µg/mL in data set [4], in data set [5] and in data set [7] were 10.8 mm, 9.7 mm and 12.9 mm, respectively.

With `CC(C)(C)c1nnc2sc(COc3ccc(Cl)cc3)nn2c1=O`, in data set [1], the Ratio worked out at 0.14. For the same compound, the zone of inhibition at 1 µg/mL in data set [2] amounted to 13.9 mm; in data set [5], 12.5 mm; in data set [7], 11.2 mm. Also, the LC90 in data set [3] amounted to 90.45 µg/mL (≈ 258 µM). Besides, in data set [3], the median lethal concentration (LC50) worked out at 61.3 µg/mL (≈ 175 µM).

As to `CCOC(=O)CC(SP(=S)(OC)OC)C(=O)OCC` (configuration not stated) [MALATHION], in [3], the LC90 came out at 12.01 µg/mL (≈ 36.4 µM) and the LC50 came to 8.7 µg/mL (≈ 26.3 µM).

Turning to `CN[C@@H]1[C@H](O[C@H]2[C@H](O[C@H]3[C@H](O)[C@@H](O)[C@H](N=C(N)N)[C@@H](O)[C@@H]3N=C(N)N)O[C@@H](C)[C@]2(O)C=O)O[C@@H](CO)[C@H](O)[C@H]1O` [STREPTOMYCIN], the zone of inhibition at 10 µg/disc turned out to be 33.6 mm in data set [8], 26.3 mm in data set [9], 31.5 mm in data set [10] and 22.4 mm in [11].
